The term logP denotes the decadic logarithm of the partition coefficient of the neutral form, usually between octanol and water. Read a low logP as lower lipophilicity.

Calls of active or inactive are those of the source. The rule behind the calls is not given here.

Consider 25 compounds from ChEMBL document CHEMBL4261535, “Tetrahydroquinolinone derivatives as potent P-glycoprotein inhibitors: design, synthesis, biological evaluation and molecular docking analysis” (Medchemcomm, 2017).

Data set [1] can be described thus: n-octanol-water partition co-efficient, log P of the compound. The data set is classed as physicochemical.
The test system of another data set is MES-SA. The data set is described as follows: Increase in rhodamine 123 accumulation in human MES-SA cells at 5 to 100 uM preincubated for 20 mins followed by rhodamine 123 addition and measured after 20 mins by flow cytometric method. The data set is classed as functional, cell-based. The gist of the method:
(§1)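 Cells in serum-free RPMI at 5 × 10^5 cells per ml (MES-SA/DX5 taken off doxorubicin one day before). Compound 20 min at 37 °C, then 5 μM rhodamine 123 for 20 min at 37 °C. Washed twice in ice-cold PBS, kept on ice. Flow cytometry at 488 nm excitation, 530 nm emission, 20 000 cells. Gmean fluorescence expressed as a ratio to untreated cells. Verapamil was the positive control.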
A general note: A flow cytometer gives signals particle by particle.

The species named for data set [2] is Homo sapiens. The data set is described as follows: Inhibition of p-gp in human MES-SA/DX5 cells assessed as increase in rhodamine 123 accumulation preincubated for 20 mins followed by rhodamine 123 addition and measured after 20 mins by flow cytometric method. The data set is classed as cell-based. The gist of the method:
as §1

For data set [3], the species on record is Homo sapiens. The data set is described as follows: Inhibition of p-gp in human MES-SA/DX5 cells assessed as potentiation of doxorubicin-induced cytotoxicity at 5 uM preincubated for 1.5 hrs followed by doxorubicin addition and measured after 48 hrs by MTT assay. The data set is classed as cell-based. (In general: Tetrazolium assays rely on reduction of a dye to a coloured formazan, in cell work by metabolically active cells.)

Data set [4] is filed under the species Homo sapiens. The data set is described as follows: Inhibition of p-gp in human MES-SA/DX5 cells assessed as potentiation of doxorubicin-induced cytotoxicity at 25 uM preincubated for 1.5 hrs followed by doxorubicin addition and measured after 48 hrs by MTT assay. The data set is classed as cell-based.
For data set [5], the species on record is Homo sapiens. The data set is described as follows: Inhibition of p-gp in human MES-SA/DX5 cells assessed as increase in rhodamine 123 accumulation preincubated for 20 mins followed by rhodamine 123 addition and measured after 20 mins by fluorescence microscopic method. The data set is classed as cell-based. The procedure, abridged:
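MES-SA/DX5 seeded at 2 × 10^5 cells per ml and grown two days at 37 °C. Compound at 25 μM for 20 min, then rhodamine 123 at 5 μM final for 20 min. Cells washed three times with ice-cold PBS and resuspended in cold PBS. Imaged by fluorescence microscopy with a blue filter (510–560 nm). Untreated cells served as control.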

On to `COc1cc(C2C(C(=O)OCc3ccccn3)=C(C)NC3=C2C(=O)CCC3)cc(OC)c1OC` (stereo not given), for which the logP in data set [1] is 2.17. In addition, in the data set on MES-SA, the outcome was inactive. In addition, the inhibition entry in the data set filed under Homo sapiens [2] was “Dose-dependent effect”.

In the case of `COc1ccc(C2C(C(=O)OCc3ccccn3)=C(C)NC3=C2C(=O)CCC3)cc1` (stereo not given), the logP in data set [1] stood at 1.9. Moreover, in the data set on MES-SA, the outcome was inactive. In the data set filed under Homo sapiens [3], the inhibition result is “Active”. The inhibition result in the data set filed under Homo sapiens [2] was “Dose-dependent effect”.

Take `CC1=C(C(=O)OCc2cccnc2)C(c2cccs2)C2=C(CCCC2=O)N1` (stereo not given): the logP in data set [1] is 1.4. The result in the data set on MES-SA was inactive. For the same compound, the inhibition entry in the data set listed under Homo sapiens [4] was “Active”. In addition, the inhibition result in the data set filed under Homo sapiens [2] is “Dose-dependent effect”.

`CC1=C(C(=O)OCc2ccccn2)C(c2ccc(C#N)cc2)C2=C(CCCC2=O)N1` (stereo not given) came in with a logP in data set [1] of 1.73. The result in the data set with MES-SA was inactive. Moreover, the inhibition entry in the data set filed under Homo sapiens [3] is “Active”. The inhibition entry in the data set filed under Homo sapiens [2] and in the data set listed under Homo sapiens [5] was “Dose-dependent effect” in each case.

The compound `CCCC1C(C(=O)OCc2cccnc2)=C(C)NC2=C1C(=O)CCC2` (stereo not given) registered a logP in data set [1] of 2.23. In the data set with MES-SA, the outcome was inactive. For the same compound, the inhibition result in the data set filed under Homo sapiens [2] was “Dose-dependent effect”.

`CC1=C(C(=O)OCc2ccccn2)C(c2ccc(O)cc2)C2=C(CCCC2=O)N1` (stereo not given) showed a logP in data set [1] of 1.58. For the same compound, the result in the data set with MES-SA was inactive. Besides, in the data set filed under Homo sapiens [2], the inhibition result is “Dose-dependent effect”.

On to `CCCC1C(C(=O)OCc2ccccn2)=C(C)NC2=C1C(=O)CCC2` (stereo not given), for which the logP in data set [1] was 2.6. In addition, the result in the data set on MES-SA was inactive. The inhibition result in the data set filed under Homo sapiens [2] is “Dose-dependent effect”.

Regarding `CC1=C(C(=O)OCc2cccnc2)C(c2ccc(C#N)cc2)C2=C(CCCC2=O)N1` (stereo not given), the logP in data set [1] came to 1.36. In addition, the result with MES-SA was inactive. For the same compound, the inhibition result in the data set listed under Homo sapiens [2] is “Dose-dependent effect”.

With `CC1=C(C(=O)OCc2ccccn2)C(c2cccs2)C2=C(CCCC2=O)N1` (stereo not given), in data set [1], the logP is 1.77. Also, in the data set with MES-SA, the result was inactive. For the same compound, in the data set listed under Homo sapiens [2], the inhibition result was “Dose-dependent effect”.

In turn, `CC1=C(C(=O)OCc2cccnc2)C(c2ccc(Br)cc2)C2=C(CCCC2=O)N1` (stereo not given) returned a lipophilicity (logP) in data set [1] of 2.05. Further, in the data set with MES-SA, the outcome was inactive. For the same compound, the inhibition entry in the data set listed under Homo sapiens [3] was “Active”. In addition, the inhibition entry in the data set filed under Homo sapiens [2] is “Dose-dependent effect”.

In data set [1], `CC1=C(C(=O)OCc2ccccn2)C(c2ccccc2[N+](=O)[O-])C2=C(CCCC2=O)N1` (stereo not given) registered a logP of 1.88. Also, the result with MES-SA was inactive. Besides, the inhibition entry in the data set filed under Homo sapiens [3] was “Active”. For the same compound, in the data set listed under Homo sapiens [5], the inhibition entry is “Dose-dependent effect”.

Turning to `CC1=C(C(=O)OCc2cccnc2)C(c2ccc([N+](=O)[O-])cc2)C2=C(CCCC2=O)N1` (stereo not given), the log partition coefficient (logP) in data set [1] was determined as 1.51. Also, the outcome with MES-SA was inactive. Also, the inhibition entry in the data set filed under Homo sapiens [4] was “Active”. The inhibition entry in the data set filed under Homo sapiens [2] and in the data set filed under Homo sapiens [5] was “Dose-dependent effect” each time.

Consider `CC1=C(C(=O)OCc2ccccn2)C(c2ccc(Br)cc2)C2=C(CCCC2=O)N1` (stereo not given), for which the log partition coefficient (logP) in data set [1] was 2.42. Besides, the result in the data set on MES-SA was inactive. The inhibition entry in the data set listed under Homo sapiens [3] is “Active”. For the same compound, the inhibition entry in the data set listed under Homo sapiens [2] and in the data set filed under Homo sapiens [5] was “Dose-dependent effect” in each case.

Regarding `CC1=C(C(=O)OCc2ccccn2)C(c2ccc(Cl)cc2)C2=C(CCCC2=O)N1` (stereo not given), the logP in data set [1] worked out at 2.24. Moreover, the result with MES-SA was inactive. For the same compound, the inhibition entry in the data set listed under Homo sapiens [3] was “Active”. In addition, the inhibition result in the data set filed under Homo sapiens [2] was “Dose-dependent effect”.

For the compound `CC1=C(C(=O)OCc2ccccn2)C(c2ccco2)C2=C(CCCC2=O)N1` (stereo not given), the logP in data set [1] was determined as 1.4. Moreover, in the data set on MES-SA, the outcome was inactive. Further, the inhibition result in the data set filed under Homo sapiens [2] is “Dose-dependent effect”.

The compound `COc1ccc(C2C(C(=O)OCc3cccnc3)=C(C)NC3=C2C(=O)CCC3)cc1` (stereo not given) returned a log partition coefficient (logP) in data set [1] of 1.53. In the data set with MES-SA, the outcome was inactive. Also, in the data set listed under Homo sapiens [2], the inhibition result is “Dose-dependent effect”.

Compound `CC1=C(C(=O)OCc2ccccn2)C(c2ccc([N+](=O)[O-])cc2)C2=C(CCCC2=O)N1` (stereo not given) registered a lipophilicity (logP) in data set [1] of 1.88. Moreover, the result in the data set with MES-SA was inactive. Also, the inhibition result in the data set listed under Homo sapiens [3] is “Active”. The inhibition result in the data set filed under Homo sapiens [2] and in the data set filed under Homo sapiens [5] was “Dose-dependent effect” throughout.

For the compound `CC1=C(C(=O)OCc2cccnc2)C(c2ccccc2[N+](=O)[O-])C2=C(CCCC2=O)N1` (stereo not given), in data set [1], the logP is 1.51. The outcome with MES-SA was inactive. For the same compound, the inhibition entry in the data set listed under Homo sapiens [4] is “Active”. For the same compound, the inhibition entry in the data set filed under Homo sapiens [5] was “Dose-dependent effect”.

`CC1=C(C(=O)OCc2cccnc2)C(c2cccc(O)c2)C2=C(CCCC2=O)N1` (stereo not given): the lipophilicity (logP) in data set [1] is 1.21. Also, in the data set with MES-SA, the outcome was inactive. Moreover, the inhibition entry in the data set listed under Homo sapiens [2] is “Dose-dependent effect”.

As for `CC1=C(C(=O)OCc2cccnc2)C(c2ccccc2)C2=C(CCCC2=O)N1` (stereo not given), the lipophilicity (logP) in data set [1] came out at 2.35. Moreover, the outcome in the data set with MES-SA was inactive. In the data set listed under Homo sapiens [2], the inhibition entry was “Dose-dependent effect”.

Take `CC1=C(C(=O)OCc2ccccn2)C(c2cccc([N+](=O)[O-])c2)C2=C(CCCC2=O)N1` (stereo not given): the logP in data set [1] was determined as 1.88. In the data set with MES-SA, the result was inactive. For the same compound, in the data set filed under Homo sapiens [2], the inhibition entry is “Dose-dependent effect”.

On to `CC1=C(C(=O)OCc2ccccn2)C(c2cccc(O)c2)C2=C(CCCC2=O)N1` (stereo not given), for which, in data set [1], the log partition coefficient (logP) came out at 1.58. Moreover, the result in the data set on MES-SA was inactive. Also, the inhibition entry in the data set listed under Homo sapiens [2] is “Dose-dependent effect”.

For `CC1=C(C(=O)OCc2cccnc2)C(c2ccc(Cl)cc2)C2=C(CCCC2=O)N1` (stereo not given), in data set [1], the lipophilicity (logP) stood at 1.87. The result in the data set with MES-SA was inactive. Further, in the data set listed under Homo sapiens [3], the inhibition result is “Active”. Also, in the data set filed under Homo sapiens [2], the inhibition entry is “Dose-dependent effect”.

As to `CC1=C(C(=O)OCc2cccnc2)C(c2ccco2)C2=C(CCCC2=O)N1` (stereo not given), the log partition coefficient (logP) in data set [1] worked out at 1.03. For the same compound, the outcome in the data set on MES-SA was inactive. Moreover, in the data set filed under Homo sapiens [2], the inhibition result was “Dose-dependent effect”.

As for `CC1=C(C(=O)OCc2ccccn2)C(c2ccccc2)C2=C(CCCC2=O)N1` (stereo not given), in data set [1], the logP turned out to be 2.72. In addition, the result with MES-SA was inactive. Further, in the data set filed under Homo sapiens [2], the inhibition entry is “Dose-dependent effect”.
